High-throughput results deposited in PubChem by Broad Institute.
miR122 inh: miR-122 Renilla sensor signal increase in Huh7, primary screen, miR-122 inhibitor project, cell-based, single point, plate reader. hit rate 0.3% among 340,000. activation (reporter increase), % at 12.5 µM. Huh7 miR-122 Renilla luciferase sensor, 48 h; neutral wells = 0, positive control = 100. AID 602342, 2012;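 active means mean replicate activation score at least 90 and every replicate individually at or above 90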;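 further: higher luciferase means less miR-122 activity so hits act as miR-122 inhibitors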
Ecoli rRNA inh: reduced GFP signal of wild-type E. coli, primary screen, bacterial rRNA inhibitor project, GFP/RFP fluorescence, OD600, single point. E. coli WT GFP vs humanized-ribosome RFP mutants, 24 h; hits give low values; DMSO median 0, no signal -100. GFP signal change (wild-type ribosome), % (test concentration not listed). hit rate 1.6% among 350,000;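 active means significant combined selectivity score with lowered wild-type GFP, culture density cut under 30%, mutant RFP and density less affected; inactive means any of these conditions unmet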
F508del corr: F508del CFTR correction, initial screen, CFBE line, single point. CFBE cells, YFP halide quenching; stimulated with forskolin plus potentiator P3; % fluorescence drop versus neutral controls. activity (quench increase), % at 7.58 µM. hit rate 0.36% among 350,000. AID 720511, 2013;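 active means mean added fluorescence quench of at least 8% versus neutral control, with both replicates also reaching 8%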;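 further: cells transiently co-express mutant CFTR-F508del with the halide-sensitive YFP; corrector assay measuring rescue of mutant channel to the surface after 24 h compound exposure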
Cneo AK release: Cryptococcus neoformans cell lysis inducers, primary screen, AK release luminescence, single concentration | lysis activity, % at 15 µM | hit rate 0.2% among 360,000 | C. neoformans lysis, adenylate kinase release luminescence, 4 h; normalised: neutral wells 0, clomiphene wells 100;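 active means mean lysis activity across replicates of at least 80%, whatever share of replicates individually reach that level; inactive means mean lysis activity below 80%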
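Signal: Adenylate kinase release luminescence | Assay system: Log-phase Cryptococcus neoformans yeast cells | Input: Cells at 5 × 10^6 per mL | Buffer or medium: Fresh YPD growth medium | Compound: Single dose | Schedule: Static 4 h at 37 °C with compound, 1 h detection | Controls: Clomiphene | Read-out: Luminescence rise reflecting yeast cell lysis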
HIV Env fusion: inhibitors of HIV-1 Env-driven cell-cell fusion, primary screen, HeLa-JRFL effector, CEM21 target cells, luciferase | AID 651610, 2012 | inhibition, % at 12.3 µM | hit rate 1.1% among 360,000;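 active means mean replicate inhibition score of at least 50 and every replicate individually at or above 50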;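 further: 0% = plate neutral controls and 100% = maraviroc near 300 nM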
INS-1E GSIS act: GLuc luminescence reporter in INS-1E cells, primary screen for activators of glucose-dependent secretion of insulin; hit rate 0.61% among 370,000; activation, % at 16.6 µM; INS-1E GLuc reporter insulin secretion, 2-3 h;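 active means lowest replicate activation of at least 40%, so every replicate reaches that level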;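 further: 0% = median of neutral control wells and 100% = median of IBMX positive control wells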
Active calls of the source: *; . = not tested or not shown; + = active, no number; ! = not confirmed by another sample; [ ] = dose if it differs, or a comment. An excerpt weighted towards active compounds, which were near 3.1% of everything screened.

SMILES	miR122 inh	Ecoli rRNA inh	F508del corr	Cneo AK release	HIV Env fusion	INS-1E GSIS act
Cc1nnc(SCC(=O)Nc2sc3c(c2C(=O)c2ccccc2)CCCC3)s1	-3	.	.	5	57*	-16
O=C(COc1ccccc1-c1ccccc1)NCc1ccco1	2	-34	0	.	17	0
CC(C)NC(=O)Nc1ccc2c(c1)CC(=O)N([C@@H](C)CO)C[C@@H](C)[C@@H](CN(C)C(=O)Nc1ccc3c(c1)OCO3)O2	0[16.7 µM]	1	-1	-11	-14[16.7 µM]	2
CCCC(=O)N1CC2(CCN(C(=O)NC(C)C)CC2)c2c(n(C)c3cc(OC)ccc23)[C@H]1CO	.	-4	2	.	.	15
COc1ccc(CCNC(=O)COC(=O)/C=C/c2ccc3c(c2)OCO3)cc1OC	.	-8	-2	2	.	33
O=C(Nc1cccc(-c2ccc(N3CCCCC3)nn2)c1)c1ccc(Br)o1	4	-14	3	-6	.	10
Cc1ccc(NC(=O)C[C@H]2CC[C@H]3[C@@H](COc4ccc(NC(=O)C(C)C)cc4C(=O)N3C)O2)cc1	-2[16.7 µM]	-1	0	-1	-14[16.7 µM]	-2
CO[C@@H]1CN(C)C(=O)c2ccc(NC(=O)Nc3ccccc3)cc2OC[C@H](C)N(C(C)=O)C[C@H]1C	1[16.7 µM]	0	.	119*	-3[16.7 µM]	-15
Cc1cccc(S(=O)(=O)N2C[C@@H]3N[C@H](C2)C3c2ccc(-c3ccccc3F)cc2)c1 (stereo not given in full)	.	-60	6	.	.	81*!
CCOC(=O)c1sc(NC(=O)C2CCCCC2)nc1C	.	-30*	1	.	-74	7
COc1ccc([C@H]2CC(=O)C=C(c3ccc4c(c3)OCCO4)C2)cc1	-1	-21*	-1	0	-2	-7
C[C@@H]1CN([C@@H](C)CO)C(=O)c2cc(NC(=O)Nc3ccccc3)ccc2O[C@@H](C)CCCCO[C@@H]1CN(C)C(=O)CCCN(C)C	11[16.7 µM]	1	2	6	-5[16.7 µM]	3
FC(F)(F)c1cc(CCN2CCNC[C@@H]2CC2CCCCC2)cc(C(F)(F)F)c1	-38	-53	4	51	85*	+
O=C(Nc1ccccc1)C1CCN(S(=O)(=O)c2ccc3c(c2)OCCO3)CC1	.	3	-3	.	9	1
O=C(CCNS(=O)(=O)c1cccc(C(F)(F)F)c1)NC1CC1	.	8	16*	1	.	6
COc1cccc(NC(=O)N2C[C@H](O)COC[C@H]3O[C@@H](CC(=O)NCc4ccccc4F)CC[C@@H]32)c1	-3[16.7 µM]	4	0	119*	.	-1
CCNC1CCC(Nc2ccnc3cc(Cl)ccc23)CC1 (stereo not given)	-2	10	1	0	74*	.
Cc1ccc(C2NC(=O)c3[nH]nc(-c4ccccc4)c32)cc1 (stereo not given)	.	-19*	4	.	-23	3
CC(=O)N1[C@H](CO)[C@@H]2c3ccccc3N(C(=O)c3ccccc3)C[C@@H]21	-9[16.7 µM]	5	0	0	.	1
O=C(NN=Cc1ccccc1O)C1CC1	.	7	2	7	.	0
Cc1occc1C(=O)N/N=C/c1c(O)ccc2ccccc12	-18	4	10*	-2	-5	-9
COc1ccccc1-c1ccc(C2[C@@H]3CN(Cc4cccc(F)c4)C[C@H]2N3)cc1 (stereo not given in full)	.	-56	-1	.	.	-11
C[C@H](CO)N1C[C@H](C)[C@H](CN(C)Cc2ccc(C(F)(F)F)cc2)OCCCC[C@H](C)Oc2ccc(NS(=O)(=O)c3cn(C)cn3)cc2C1=O	-8[16.7 µM]	0	2	1	4[16.7 µM]	-2
CCN(C(=O)COC(=O)c1cc(-c2cccs2)nc2ccccc12)C1CCS(=O)(=O)C1 (stereo not given)	.	-23*	1	.	-2	7
C[C@@H](NC(=O)[C@H]1N[C@H]2c3ccc(-c4cncnc4)c(=O)n3C[C@H]2[C@@H]1CO)c1ccccc1	3[16.7 µM]	-3	-4	0	.	10
SMILES	miR122 inh	Ecoli rRNA inh	F508del corr	Cneo AK release	HIV Env fusion	INS-1E GSIS act
Cn1c(=O)c2cc(NC(=S)NCc3ccccc3F)ccc2n1Cc1ccccc1	5	4	1	2	27	-13
C[C@H](CO)N1C[C@H](C)[C@H](CN(C)C(=O)Nc2cc(F)ccc2F)Oc2ncc(-c3cccc(F)c3)cc2C1=O	-3[16.7 µM]	-1	-1	-3	-3[16.7 µM]	-14
O=C(c1cc2cc(F)ccc2[nH]1)N1CCN(Cc2ccc3c(c2)OCO3)CC1	11	-40*	1	-4	9	-60
C[C@@H]1CN([C@H](C)CO)C(=O)c2c(c3ccccc3n2C)-c2ccccc2CO[C@H]1CN(C)Cc1cccc(C(F)(F)F)c1	.	1	1	.	.	1
COc1ccc(NS(=O)(=O)c2ccc(OC)c3ccccc23)cn1	356*	.	.	2	.	.
Cc1ccccc1NC(=S)c1nc2ccccc2[nH]1	6	.	.	1	-82	.
COc1cccc(C#Cc2cnc3c(c2)C(=O)N([C@@H](C)CO)C[C@@H](C)[C@H](CN(C)C(=O)C2CCOCC2)O3)c1	5[16.7 µM]	1	1	31	0[16.7 µM]	9
CN(C)c1nc(OCCNC(=O)Nc2ccc(Cl)cc2)nc(N(C)C)n1	-3	9	0	-1	3	12
C[C@H](CO)N1C[C@H](C)[C@H](CN(C)Cc2ccc(C(=O)Nc3ccccc3N)cc2)Oc2ccc(NS(=O)(=O)c3ccc(F)cc3)cc2CC1=O	162*[16.7 µM]	2	2	-7	-102[16.7 µM]	5
C[C@@H]1CN([C@H](C)CO)C(=O)Cc2cc(NC(=O)Nc3cccc4ccccc34)ccc2O[C@@H]1CN(C)C(=O)Nc1cccc2ccccc12	99*[16.7 µM]	-1	6	-5	4[16.7 µM]	22
COC(CNC(=O)c1ccc2nc(-c3cccs3)c(-c3cccs3)nc2c1)OC	-22	-22*	0	0	-13	29
CCNC(=S)N1CCN(c2ccccc2OCC)CC1	.	.	.	.	3	2
Cc1cccc(C2N=C(N)Nc3nc4ccccc4n32)c1 (stereo not given)	.	6	-2	.	4	56*
Cc1ccc2c(c1)c1c3n2CCN(CC(N)=O)C3CCC1 (stereo not given)	.	-9	-21	-1	81*	-7
OC[C@@H]1CN(Cc2ccccc2)C[C@H](n2cnc3c(NCc4ccncc4)ncnc32)O1	-1	.	-3	0	59*	12
OCC[C@H]1C[C@H](O)[C@@H](O)[C@@]2(OCc3ccccc32)O1	-6	-12	-1	-2	1	10
CS(=O)(=O)N1N=C(c2ccc(Cl)cc2)CC1c1cccs1 (stereo not given)	126*	.	.	1	-38	.
